# From ChEMBL document CHEMBL4028903 (J Med Chem, 2017)
# The source made the active and inactive calls. The rule behind the calls is not given here.
# How the values were obtained:
# [1] = AUC (0 to 24 hrs) in Sprague-Dawley rat at 0.3 mg/kg, po qd administered via gavage measured on day 1 by LC-MS/MS analysis; format: ADME, organism-based; set-up: dose 0.3 mg/kg, time < 24 hr, route oral; conditions: in vivo
# Rattus norvegicus [2] = test: Dose normalized AUC (0 to 24 hrs) in Sprague-Dawley rat at 0.1 mg/kg, po qd administered via gavage measured on day 11 by LC-MS/MS analysis; format: ADME, organism-based; conditions: in vivo
# Rattus norvegicus [3] = test: In vivo agonist activity at FXR in po dosed Sprague-Dawley rat assessed as downregulation of CYP8B1 mRNA level in liver administered once daily for 14 days measured 7 hrs post last dose on day 14 by qPCR analysis; format: functional
# [4] = Drug uptake in Sprague-Dawley rat liver at 1 mg/kg, po qd administered via gavage measured 1 hr post last dose on day 14 by LC-MS/MS analysis; format: ADME, organism-based; conditions: read-out: Drug uptake
# In short: (§1)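 Drug concentration in liver was quantified from tissue homogenates, so these are total levels. Unbound liver concentration was not determined.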
# [5] = AUC (0 to 24 hrs) in Sprague-Dawley rat at 0.1 mg/kg, po qd administered via gavage measured on day 11 by LC-MS/MS analysis; format: ADME, organism-based; set-up: time < 24 hr, dose 0.1 mg/kg, route oral; conditions: in vivo
# [6] = Drug uptake in Sprague-Dawley rat plasma at 0.3 mg/kg, po qd administered via gavage measured 1 hr post last dose on day 14 by LC-MS/MS analysis; format: ADME, organism-based
# [7] = Cmax in Sprague-Dawley rat at 1 mg/kg, po qd administered via gavage measured on day 1 by LC-MS/MS analysis; format: ADME, organism-based; set-up: dose 1 mg/kg, route oral; conditions: in vivo
# [8] = Cmax in dog at 2 mg/kg, po administered via gavage by LC-MS/MS analysis; format: ADME, organism-based, Canis lupus familiaris; set-up: dose 2 mg/kg, route oral; conditions: in vivo
# In short: (§2)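 Single oral dose given as a suspension in 0.5% methylcellulose, 0.5% Tween80 and 99% water. Doses were 10 mg/kg in mouse, 1 mg/kg in rat and 2 mg/kg in dog.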
# Mus musculus = test: Drug metabolism in mouse assessed as glycine conjugated metabolite formation at 5 mg/kg, iv or 10 mg/kg, po administered via gavage by LC-MS/MS analysis; format: ADME, organism-based; conditions: in vivo
# [9] = Oral bioavailability in rat at 1 mg/kg administered via gavage by LC-MS/MS analysis; format: ADME, organism-based; conditions: in vivo
# In short: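 IV dosing used a solution in 75% PEG300:25% D5W for mouse and rat, and a solution in 20% PEG300, 5% solutol, 75% carbonate buffer pH 8 for dog. PO dosing used a suspension in 0.5% methylcellulose, 0.5% Tween80, 99% water for all three species.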
# [10] = Drug uptake in Sprague-Dawley rat plasma at 0.003 mg/kg, po qd administered via gavage measured 7 hrs post last dose on day 14 by LC-MS/MS analysis; format: ADME, organism-based
# [11] = AUC (0 to 24 hrs) in Sprague-Dawley rat at 0.03 mg/kg, po qd administered via gavage measured on day 11 by LC-MS/MS analysis; format: ADME, organism-based; set-up: time < 24 hr, dose 0.03 mg/kg, route oral; conditions: in vivo
# Rattus norvegicus [12] = test: Dose normalized AUC (0 to 24 hrs) in Sprague-Dawley rat at 3 mg/kg, po qd administered via gavage measured on day 11 by LC-MS/MS analysis; format: ADME, organism-based; conditions: in vivo
# Rattus norvegicus [13] = test: In vivo agonist activity at FXR in po dosed Sprague-Dawley rat assessed as induction of FGF15 protein level in plasma administered once daily for 14 days measured 24 hrs post last dose on day 14; format: functional, organism-based
# [14] = Cmax in Sprague-Dawley rat at 3 mg/kg, po qd administered via gavage measured on day 1 by LC-MS/MS analysis; format: ADME, organism-based; set-up: dose 3 mg/kg, route oral; conditions: in vivo
# [15] = Drug uptake in Sprague-Dawley rat liver at 0.003 mg/kg, po qd administered via gavage measured 7 hrs post last dose on day 14 by LC-MS/MS analysis; format: ADME, organism-based; conditions: read-out: Drug uptake; in short: as §1
# Rattus norvegicus [16] = test: Dose normalized AUC (0 to 24 hrs) in Sprague-Dawley rat at 0.1 mg/kg, po qd administered via gavage measured on day 1 by LC-MS/MS analysis; format: ADME, organism-based; conditions: in vivo
# [17] = Drug uptake in Sprague-Dawley rat liver at 0.03 mg/kg, po qd administered via gavage measured 1 hr post last dose on day 14 by LC-MS/MS analysis; format: ADME, organism-based; conditions: read-out: Drug uptake; in short: as §1
# [18] = Cmax in mouse at 10 mg/kg, po administered via gavage by LC-MS/MS analysis; format: ADME, organism-based; set-up: dose 10 mg/kg, route oral; conditions: in vivo; in short: as §2
# [19] = Drug uptake in Sprague-Dawley rat plasma at 0.03 mg/kg, po qd administered via gavage measured 1 hr post last dose on day 14 by LC-MS/MS analysis; format: ADME, organism-based
# Rattus norvegicus [20] = test: Dose normalized AUC (0 to 24 hrs) in Sprague-Dawley rat at 0.3 mg/kg, po qd administered via gavage measured on day 11 by LC-MS/MS analysis; format: ADME, organism-based; conditions: in vivo
# [21] = Clearance in dog at 0.5 mg/kg, iv by LC-MS/MS analysis; format: ADME, organism-based, Canis lupus familiaris; conditions: in vivo
# In short: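 Single IV dose given as a solution. Mouse received 5 mg/kg in 75% PEG300:25% D5W. Dog received 0.5 mg/kg in 20% PEG300, 5% solutol and 75% carbonate buffer pH = 8.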
# [22] = AUC in rat at 10 mg/kg, po administered via gavage by LC-MS/MS analysis; format: ADME, organism-based; conditions: in vivo
# In short: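 Rats were dosed IV as a solution in 75% PEG300:25% D5W, or orally as a suspension in 0.5% methylcellulose, 0.5% Tween80 and 99% water.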
# [23] = Protein binding in mouse plasma at 5 mg/kg, iv or 10 mg/kg, po administered via gavage by LC-MS/MS analysis; format: ADME, organism-based; conditions: read-out: PPB
# [24] = Half life in rat at 3 mg/kg, iv by LC-MS/MS analysis; format: ADME, organism-based; conditions: in vivo
# In short: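 Single IV dose given as a solution. Mouse and rat received it in 75% PEG300:25% D5W. Dog received it in 20% PEG300, 5% solutol and 75% carbonate buffer pH = 8. Plasma was sampled for PK parameters.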
# [25] = AUC (0 to 24 hrs) in Sprague-Dawley rat at 1 mg/kg, po qd administered via gavage measured on day 11 by LC-MS/MS analysis; format: ADME, organism-based; set-up: time < 24 hr, dose 1 mg/kg, route oral; conditions: in vivo
# Rattus norvegicus [26] = test: Drug metabolism in rat assessed as glycine conjugated metabolite formation at 3 mg/kg, iv or 1 mg/kg, po administered via gavage by LC-MS/MS analysis; format: ADME, organism-based; conditions: in vivo
# [27] = Protein binding in rat plasma at 0.01 to 0.05 mg/kg, po qd administered via gavage by LC-MS/MS analysis; format: ADME, organism-based; conditions: read-out: PPB
# [28] = Cmax in Sprague-Dawley rat at 0.3 mg/kg, po qd administered via gavage measured on day 11 by LC-MS/MS analysis; format: ADME, organism-based; set-up: dose 0.3 mg/kg, route oral; conditions: in vivo
# [29] = Drug uptake in Sprague-Dawley rat liver at 0.01 mg/kg, po qd administered via gavage measured 7 hrs post last dose on day 14 by LC-MS/MS analysis; format: ADME, organism-based; conditions: read-out: Drug uptake; in short: as §1
# [30] = Cmax in Sprague-Dawley rat at 0.1 mg/kg, po qd administered via gavage measured on day 11 by LC-MS/MS analysis; format: ADME, organism-based; set-up: dose 0.1 mg/kg, route oral; conditions: in vivo
# [31] = Drug uptake in Sprague-Dawley rat plasma at 0.1 mg/kg, po qd administered via gavage measured 1 hr post last dose on day 14 by LC-MS/MS analysis; format: ADME, organism-based
# Rattus norvegicus [32] = test: Drug metabolism in rat assessed as taurine conjugated metabolite formation at 3 mg/kg, iv or 1 mg/kg, po administered via gavage by LC-MS/MS analysis; format: ADME, organism-based; conditions: in vivo
smiles,measurement,setting,value
O=C(O)c1cc(F)c2nc(N3C4CCC3CC(OCc3c(-c5ccccc5OC(F)(F)F)noc3C3CC3)C4)sc2c1 (stereo not drawn),AUC(0-t) at 24 h,[1],0.117 µM·h
same,AUC/dose,Rattus norvegicus [2],796 nM·h
same,ED50,Rattus norvegicus [3],0.01 mg/kg
same,concentration at 1 h,[4],159 nM
same,AUC at 24 h,[5],0.08 µM·h
same,concentration at 1 h,[6],6.84 nM
same,Cmax,[7],39.3 nM
same,Cmax,[8],332 nM
same,Drug metabolism,Mus musculus,Metabolite_Notdetected
same,bioavailability,[9],10%
same,concentration at 7 h,[10],0.12 nM
same,AUC at 24 h,[11],0.02 µM·h
same,AUC/dose,Rattus norvegicus [12],563 nM·h
same,Activity,Rattus norvegicus [13],inactive
same,Cmax,[14],172 nM
same,concentration at 7 h,[15],2.3 nM
same,AUC/dose,Rattus norvegicus [16],410 nM·h
same,concentration at 1 h,[17],11.9 nM
same,Cmax,[18],1190 nM
same,concentration at 1 h,[19],1.29 nM
same,AUC/dose,Rattus norvegicus [20],633 nM·h
same,clearance,[21],1.5 mL/min/kg
same,AUC,[22],6.04 µM·h
same,fraction unbound,[23],0.001
same,half-life,[24],3.7 h
same,AUC at 24 h,[25],0.562 µM·h
same,Drug metabolism,Rattus norvegicus [26],Metabolite_Notdetected
same,fraction unbound,[27],0.001
same,Cmax,[28],14.8 nM
same,concentration at 7 h,[29],5.18 nM
same,Cmax,[30],7.1 nM
same,concentration at 1 h,[31],3.95 nM
same,Drug metabolism,Rattus norvegicus [32],Metabolite_Notdetected
